Compound activity (PubChem BioAssay)
An excerpt weighted towards active compounds, which were near 2.3% of everything screened.
Myeloid diff MLP – induction of myeloid progenitor differentiation, primary screen, cell-based, flow cytometry, MLPCN library; ER-HoxA9 myeloid progenitors, lysozyme-GFP differentiation; calls only at 10 µM; 1% of 360,000 active;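 active = normalized GFP-positive differentiation at or above the plate's own cutoff, the solvent-only control mean plus 3 SD; inconclusive = no clear call, values can overlap the other calls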;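 also: cells exposed to compound for four days before flow analysis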
Rpn11 inh – Rpn11 (PSMD14) deubiquitinase inhibitors, primary screen, biochemical, fluorescence polarization, uHTS; 26S proteasome non-ATPase regulatory subunit 14 (Homo sapiens), O00487; inhibition, % at 20 µM; 0.59% of 360,000 active; human 26S proteasome, Ub4-pepOG fluorescence polarization; 20S core pre-blocked with epoxomicin; AID 588493, 2011;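 active = inhibition at 20 µM, scaled to each plate's controls, above about 33%, limit read from the data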
Target sequence (O00487 whole entry, looked up): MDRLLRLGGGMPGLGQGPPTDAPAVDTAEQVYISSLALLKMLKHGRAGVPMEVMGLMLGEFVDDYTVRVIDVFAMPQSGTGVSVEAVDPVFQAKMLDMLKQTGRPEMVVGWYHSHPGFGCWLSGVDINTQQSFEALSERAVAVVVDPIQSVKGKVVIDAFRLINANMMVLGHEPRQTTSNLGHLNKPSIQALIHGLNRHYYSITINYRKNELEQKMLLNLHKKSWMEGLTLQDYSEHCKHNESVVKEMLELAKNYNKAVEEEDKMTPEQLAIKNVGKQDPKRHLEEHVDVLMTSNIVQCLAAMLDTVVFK
HNF4A DNA FP – change in binding of human HNF4A to DNA, primary screen, biochemical, fluorescence polarization, FITC-DNA; 0.3% of 360,000 active; 1 h; Hepatocyte nuclear factor 4-alpha (Homo sapiens), P41235; AID 1224865, 2016; activity change, % at 10 µM; in the data active = activity change above about 30%, passing the limit was not always enough
TPT1 inh – Candida albicans TPT1 enzyme inhibitors, primary screen, biochemical, fluorescence polarization; tRNA 2'-phosphotransferase TPT1 (Candida albicans SC5314); recombinant caTPT1, FP RNA substrate dephosphorylation; inhibition, % at 5 µM; 0.81% of 300,000 active;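 active = inhibition above the mean of all tested compounds plus 3 SD, set per screening campaign, cut at about 24% in these data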
CSN inh – inhibitors of CSN-mediated cullin deneddylation, primary screen, biochemical, fluorescence polarization, uHTS | 0.38% of 360,000 active | Purified CSN, SCF-Nedd8-OG deneddylation | inhibition, % at 12.5 µM | COP9 signalosome complex subunit 5 (Homo sapiens), Q92905;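 active = pattern-corrected inhibition above about 35%, with an unprinted fluorescence ratio check between 0.5 and 1.5, limit read from the data, passing the limit was not always enough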
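Assay system: HEK293T-derived human Csn5 enzyme; quantity: 0.24 nM enzyme; medium: Tris/NaCl/DTT buffer, pH 7.5; also added: substrate SCFSkp2-Nedd8OG, 10 nM; doses: 12.5 µM compound; schedule: 90 min reaction at room temperature; signal: FP; read-out: % inhibition of substrate cleavage by Csn5; benchmarks: substrate-only high control, full reaction low control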
Large screens that a line does not name were inactive.

Cc1c(NC(=O)C2CCCN2S(=O)(=O)c2ccccc2)c(=O)n(-c2ccccc2)n1C (stereo unspecified)	CSN inh 56.6
O=C(O)c1ccccc1C(=O)N1CCN(c2cccc(Cl)c2)CC1	none
Cc1ccc(S(=O)(=O)CCC(=O)OC(C)C(=O)N2CCc3ccccc32)cc1 (stereo unspecified)	CSN inh 40
COC(=O)C[C@@H]1CC[C@H](NC(=O)Nc2ccc(OC)cc2)[C@@H](CO)O1	none (no result: Rpn11 inh, TPT1 inh)
N#Cc1ccc(-c2ccc(Cl)cc2)nc1SCC(=O)c1cccc(Cl)c1	Myeloid diff MLP active
O=C1OC(c2ccc(F)cc2)=C/C1=C\c1ccc([N+](=O)[O-])o1	TPT1 inh 44.5 (no result: Myeloid diff MLP, Rpn11 inh, HNF4A DNA FP, CSN inh)
O=C(Cc1cccc(C(F)(F)F)c1)OCN1C(=O)c2ccccc2C1=O	none
NC(=S)N/N=C/c1coc2ccc(Br)cc2c1=O	none (not shown: Rpn11 inh)
CSc1cccc(N2CC(C(=O)N3CCN(S(=O)(=O)c4ccccc4Cl)CC3)CC2=O)c1 (stereo unspecified)	none (no result: TPT1 inh)
O=C(NCCc1ccccn1)c1c(-c2ccsc2)sc2ccccc12	Myeloid diff MLP active (no result: TPT1 inh)
COc1ccc(-n2nc(C(=O)NCC(=O)NC(C)C)c3ccccc3c2=O)cc1	Myeloid diff MLP active
CCOc1ccc2nc(NCCNC(=O)CC)c(C#N)cc2c1	Myeloid diff MLP active
O=C(Cn1sc2ccccc2c1=O)NC12CC3CC(CC(C3)C1)C2	none
Cc1ccc(Cc2c(-c3ccc(Cl)cc3)nc3c(C)cc(Br)cn23)cc1	none (no result: TPT1 inh)
CCc1ccc(CNC(=O)C2CCCN(S(=O)(=O)N3CC(C)CC(C)C3)C2)cc1 (stereo unspecified)	Myeloid diff MLP active
COc1cccc(/C=C2\C(=O)C(=O)c3ccccc32)c1	Myeloid diff MLP active
O=C(N/N=C/c1ccc([N+](=O)[O-])s1)c1ccccc1Br	none
CC(C)[C@H](NC(=O)C1(c2ccccc2)CCN(C(=O)OC(C)(C)C)CC1)C(=O)O	Myeloid diff MLP active
C[C@@]12CC(=O)NC1N(C(=O)c1ccccc1)C(c1ccccc1OC(=O)c1ccccc1)C2 (stereo partly specified)	HNF4A DNA FP 36
CSCCC(NC(=O)c1ccco1)C(=O)NCCc1ccc(Cl)cc1 (stereo unspecified)	CSN inh 37 (no result: TPT1 inh)
O=C(O)CCN1C(=O)/C(=C2\C(=O)N(Cc3ccccc3Cl)c3ccccc32)SC1=S	Myeloid diff MLP active (no result: TPT1 inh)
CC(C)OC(=O)CC(=O)CSc1nc(-c2ccc(F)cc2)cc(-c2ccccc2)c1C#N	none
O=C(CSc1nnnn1-c1ccccc1)NCc1cccs1	Myeloid diff MLP active
Fc1ccc(-c2nnc(Cc3ccc(Cl)cc3)o2)cc1	HNF4A DNA FP 61.1
CCOc1cc(NC(=S)NCC2CCCO2)c(OCC)cc1NC(=O)c1ccccc1C (stereo unspecified)	Myeloid diff MLP active
c1ccc(CC2CCN(C3=Nc4cccc5cccc3c45)CC2)cc1	Rpn11 inh 38.7
O=C1CCCC2=C1C1(CCCC1)N=C(Nc1nc3cc(-c4ccccc4)ccc3o1)N2	none (no result: TPT1 inh)
CC(=O)c1cc2cccc(OC3(C)CCN(Cc4ccc(-c5ccccn5)cc4)C3)c2o1 (stereo unspecified)	none (no result: TPT1 inh)
Cc1cc(C)c(-c2csc(NC(=O)/C=C/c3cccs3)n2)c(C)c1	Myeloid diff MLP active
COc1cc2c3nnc(-c4ccc(F)cc4)c-3cn(Cc3ccccc3)c2cc1OC	Myeloid diff MLP active
N=C1c2ccccc2CN1NC(=O)CC12CC3CC(CC(C3)C1)C2	Myeloid diff MLP active
C=CCNC(=O)C1CCC(CNc2nc(=S)[nH]c3ccccc23)CC1 (stereo unspecified)	none
Cc1cccc(C(=O)NC(=S)Nc2ccccc2C(=O)O)c1	CSN inh 78
COc1ccccc1OCCOc1ccc(/C=C2/C(=N)N3OC(C)=CC3=NC2=O)cc1OC	CSN inh 50
c1ccc(Nc2ccnc(Nc3ccccc3)n2)cc1	Myeloid diff MLP inconclusive
COCOCCn1cc(CN2CCS(=O)(=O)N(Cc3ccc(-c4ccc(Cl)c(Cl)c4)cc3)C(C)C2=O)nn1 (stereo unspecified)	none (no result: TPT1 inh)
CCCCCCN1C[C@H](n2cc(-c3ccc(F)cc3)nn2)[C@@H](O)C[C@@H]1c1ccc(Cl)cc1	none (no result: TPT1 inh)
CN1CCN(C(=O)CSc2nc(-c3cccs3)cc(-c3cccs3)c2C#N)CC1	Myeloid diff MLP active
COc1cc(C=C2C(=O)c3ccccc3C2=O)cc(OC)c1OC	Myeloid diff MLP active
